Molecules are shown by their SMILES.

The values that follow come from ChEMBL document CHEMBL1126717 (J Med Chem, 1993).

Holding throughout (assay type): cell-based
For test [1], the target named is T1, Polyunsaturated fatty acid 5-lipoxygenase (Rattus norvegicus) (UniProt P12527).
T1 sequence (whole entry): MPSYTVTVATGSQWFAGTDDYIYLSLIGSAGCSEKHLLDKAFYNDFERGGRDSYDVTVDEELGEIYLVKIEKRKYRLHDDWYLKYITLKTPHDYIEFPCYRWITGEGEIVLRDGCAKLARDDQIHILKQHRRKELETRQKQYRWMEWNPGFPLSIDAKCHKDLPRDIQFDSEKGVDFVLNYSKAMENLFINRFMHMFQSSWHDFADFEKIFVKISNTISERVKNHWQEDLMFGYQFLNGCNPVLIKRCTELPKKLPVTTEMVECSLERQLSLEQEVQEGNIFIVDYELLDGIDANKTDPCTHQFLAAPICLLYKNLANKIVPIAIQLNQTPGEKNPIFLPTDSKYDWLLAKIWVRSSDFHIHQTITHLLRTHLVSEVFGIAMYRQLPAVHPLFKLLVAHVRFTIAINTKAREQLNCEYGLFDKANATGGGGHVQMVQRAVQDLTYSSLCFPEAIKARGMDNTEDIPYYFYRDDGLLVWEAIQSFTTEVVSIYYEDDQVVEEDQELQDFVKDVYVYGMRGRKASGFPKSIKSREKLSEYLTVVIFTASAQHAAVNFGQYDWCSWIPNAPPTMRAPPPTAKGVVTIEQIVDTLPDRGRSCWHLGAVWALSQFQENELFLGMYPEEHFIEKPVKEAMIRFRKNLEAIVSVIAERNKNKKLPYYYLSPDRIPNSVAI
Briefly: Inhibition of LTB4 in whole cell 5-lipoxygenase assay in an intact rat basophilic leukemia (RBL-1) cell line at 16 uM. In outline:
(§1)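 RBL-1 cells grown at 37 °C in suspension in MEM with 12% FBS under 5% CO₂. Washed in cold PBS pH 7.4 and resuspended at 2 × 10⁶ cells/mL in PBS with 1.0 mM calcium. Preincubated with test agent in 1% DMSO for 10 min at room temperature, then stimulated with A23187 (5 μM) for 7 min at 37 °C. LTB₄ in the supernatant measured by RIA. Percent inhibition taken against vehicle; IC₅₀ by linear regression on log concentration.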

In test [2] the target is T2, Polyunsaturated fatty acid 5-lipoxygenase (Rattus norvegicus, UniProt P12527).
T2 sequence (P12527 whole entry): T1 sequence (whole entry)
Briefly: Inhibition 5-lipoxygenase mediated LTB4 formation in rat basophilic leukemia (RBL-1) cells. In a few lines: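 Washed in cold PBS pH 7.4 and resuspended at 2 × 10⁶ cells/mL in PBS with 1.0 mM calcium. Preincubated with test agent in 1% DMSO for 10 min at room temperature, then stimulated with A23187 (5 μM) for 7 min at 37 °C. LTB₄ in the supernatant measured by RIA. Percent inhibition taken against vehicle; IC₅₀ by linear regression on log concentration.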

In the next test the target is T3, Cyclooxygenase (Rattus norvegicus, UniProt P35355+Q63921).
T3 sequence (P35355 whole entry): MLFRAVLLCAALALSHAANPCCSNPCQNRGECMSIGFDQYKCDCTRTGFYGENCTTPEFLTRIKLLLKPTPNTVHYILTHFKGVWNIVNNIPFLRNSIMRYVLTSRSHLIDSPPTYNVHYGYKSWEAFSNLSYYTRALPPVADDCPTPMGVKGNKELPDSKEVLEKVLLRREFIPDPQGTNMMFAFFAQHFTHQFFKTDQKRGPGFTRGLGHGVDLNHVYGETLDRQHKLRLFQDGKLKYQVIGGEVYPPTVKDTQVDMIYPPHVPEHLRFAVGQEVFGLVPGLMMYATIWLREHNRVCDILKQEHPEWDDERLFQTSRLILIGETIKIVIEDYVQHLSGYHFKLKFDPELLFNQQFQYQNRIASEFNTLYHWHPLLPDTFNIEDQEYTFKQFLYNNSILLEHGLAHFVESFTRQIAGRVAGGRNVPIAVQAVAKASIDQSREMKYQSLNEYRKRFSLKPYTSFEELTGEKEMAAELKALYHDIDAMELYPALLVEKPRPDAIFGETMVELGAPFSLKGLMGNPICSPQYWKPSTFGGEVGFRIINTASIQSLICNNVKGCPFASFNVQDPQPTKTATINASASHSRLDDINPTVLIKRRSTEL
T3 sequence (Q63921 whole entry): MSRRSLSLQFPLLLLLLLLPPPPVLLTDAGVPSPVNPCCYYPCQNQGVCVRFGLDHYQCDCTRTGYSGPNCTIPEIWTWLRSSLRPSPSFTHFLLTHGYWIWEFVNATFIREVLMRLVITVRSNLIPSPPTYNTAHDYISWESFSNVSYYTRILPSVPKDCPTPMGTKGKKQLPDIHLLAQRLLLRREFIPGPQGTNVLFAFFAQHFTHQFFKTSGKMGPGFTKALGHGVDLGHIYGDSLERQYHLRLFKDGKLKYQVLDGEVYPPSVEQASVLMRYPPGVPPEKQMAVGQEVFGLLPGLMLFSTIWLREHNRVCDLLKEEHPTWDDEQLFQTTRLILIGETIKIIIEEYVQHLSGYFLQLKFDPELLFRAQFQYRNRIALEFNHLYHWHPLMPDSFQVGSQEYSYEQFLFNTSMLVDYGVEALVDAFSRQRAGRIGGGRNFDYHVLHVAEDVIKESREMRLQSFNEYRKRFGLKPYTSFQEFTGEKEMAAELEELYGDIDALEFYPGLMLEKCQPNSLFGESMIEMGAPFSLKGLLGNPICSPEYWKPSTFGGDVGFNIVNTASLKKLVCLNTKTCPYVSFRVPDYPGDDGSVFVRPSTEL
Kind of test: Inhibition of Prostaglandin G/H synthase mediated PGF2-alpha formation in rat basophilic leukemia (RBL-1) cells.

Test [3] concerns the target T1, Polyunsaturated fatty acid 5-lipoxygenase (Rattus norvegicus). Kind of test: Inhibition of LTB4 in whole cell 5-lipoxygenase assay in an intact rat basophilic leukemia (RBL-1) cell line at 10 uM. In a few lines:
as §1

Test [4] has as its target T4, Cyclooxygenase (Rattus norvegicus) (UniProt P35355+Q63921). Briefly: Inhibition of PGF2-alpha formation in Prostaglandin G/H synthase assay in an intact rat basophilic leukemia (RBL-1) cell line at 10 uM. In outline: (§2)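 RBL-1 suspension cultures (MEM, 12% FBS, 37 °C, 5% CO₂) were washed in PBS and held at 2 × 10⁶ cells/mL in PBS containing 1.0 mM Ca. Cells were exposed to compound in 1% DMSO for 10 min at room temperature, then to 5 μM A23187 for 7 min at 37 °C, and chilled on ice to stop. PGF₂α in the supernatant was measured by RIA. Percent inhibition was calculated relative to vehicle-treated cells.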

The target of test [5] is T4, Cyclooxygenase (Rattus norvegicus). Kind of test: Inhibition of PGF2-alpha formation in Prostaglandin G/H synthase assay in an intact rat basophilic leukemia (RBL-1) cell line at 16 uM. In a few lines:
as §2

In test [6] the target is T1, Polyunsaturated fatty acid 5-lipoxygenase (Rattus norvegicus). Kind of test: Inhibition of LTB4 in whole cell 5-lipoxygenase assay in an intact rat basophilic leukemia (RBL-1) cell line. In a few lines:
as §1

With `FC(F)(F)c1cccc(Nc2ccccc2-c2n[nH]c(S)n2)c1`, the inhibition in test [1] is < 40%.
With `Cc1ccc(Cl)c(Nc2ccccc2-c2nnc(NC#N)s2)c1Cl`, the IC50 was 0.29 µM in test [2] and 1.9 µM on Cyclooxygenase.
As to `Cc1ccc(Cl)c(Nc2ccccc2-c2nnc(N)o2)c1Cl`, the figures for the inhibition in test [3] and in test [4] were 45% and < 40%, respectively.
For `Cc1ccc(Cl)c(Nc2ccccc2-c2nnc(O)n2C)c1Cl`, the inhibition in test [1] and in test [5] was < 40% throughout.
Turning to `Cc1ccc(Cl)c(Nc2ccccc2-c2nnc(N)s2)c1Cl`, the IC50 was 0.69 µM in test [2] and 6.1 µM on Cyclooxygenase.
On the same counts, the results for `Cn1c(S)nnc1-c1ccccc1Nc1cccc(C(F)(F)F)c1` are 12 µM and 30 µM.
On to `Nc1nnc(-c2ccccc2Nc2cccc(C(F)(F)F)c2)s1`, for which, at Cyclooxygenase, the IC50 was 11 µM.
`Cc1ccc(Cl)c(Nc2ccccc2-c2nnc(NC#N)o2)c1Cl` yielded an IC50 against Cyclooxygenase of 0.25 µM.
Regarding `Cn1c(O)nnc1-c1ccccc1Nc1cccc(C(F)(F)F)c1`, the inhibition in test [1] and in test [5] was < 40% in each case.
As for `Oc1nnc(-c2ccccc2Nc2cccc(C(F)(F)F)c2)s1`, the half-inhibitory concentration (IC50) in test [6] stood at 7.4 µM.
On to `Nc1nnc(-c2ccccc2Nc2cccc(C(F)(F)F)c2)o1`, for which the IC50 against Cyclooxygenase came to 7.1 µM. This counts as single-digit micromolar.
For `Oc1n[nH]c(-c2ccccc2Nc2cccc(C(F)(F)F)c2)n1`, the inhibition in test [3] and in test [4] was < 40% each time.
`Cc1ccc(Cl)c(Nc2ccccc2-c2nnc(S)s2)c1Cl` came in with an IC50 at Cyclooxygenase of 1.7 µM. In other words, the single-digit micromolar range.
Consider `Cc1ccc(Cl)c(Nc2ccccc2-c2nnc(S)n2C)c1Cl`, for which the inhibition is 86% in test [1] and < 40% in test [5].
`N#CNc1nnc(-c2ccccc2Nc2cccc(C(F)(F)F)c2)s1`: the concentration for half-maximal inhibition (IC50) in test [2] came to 1.7 µM; against Cyclooxygenase, 2.6 µM.
As to `Cc1ccc(Cl)c(Nc2ccccc2-c2n[nH]c(S)n2)c1Cl`, the inhibition in test [1] and in test [5] was < 40% each time.
Regarding `N#CNc1nnc(-c2ccccc2Nc2cccc(C(F)(F)F)c2)o1`, the IC50 at Cyclooxygenase was determined as 1 µM.

By inhibition is commonly meant the percentage by which the read-out fell short of the control. Low readings indicate a response near the control, high ones a response far below the control. Broadly, the IC50 is the midpoint of a concentration-inhibition curve. A lower IC50 goes with higher potency.
